Article PMC7380323 (ACS chemical neuroscience, 2020)
Read-outs that look alike come from different tables or passages of the source.

Tests used:
κ-opioid receptor = details: cited from earlier work
Mouse microglia [1] = assay type: cell-based
Swiss Webster mice [2] = assay: Rotarod test; assay type: in vivo, mouse; details: 5 mg/kg
Mouse microglia [3] = assay: Cell viability; assay type: cell-based; details: for Cell viability (%) Mouse microglia 50 μM: CellTiter-Glo
Swiss Webster mice [4] = assay: Formalin test; assay type: in vivo, mouse; details: 30 mg/kg orally
Method in brief: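 Test compounds given orally four days before 2% formalin was injected into the right hind paw of Swiss Webster mice.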

[5] = system: HMC3 human microglia cells; assay type: cell-based; details: −80 mV
[6] = system: immortalized mouse microglia cells; assay: Automated patch clamp, GABA current response in immortalized mouse microglia; assay type: cell-based
[7] = system: immortalized human microglia cells; assay: Automated patch clamp, GABA current response in immortalized human microglia; assay type: cell-based
RAW macrophages [8] = assay: Inhibition of NO production; assay type: cell-based, mouse; details: 24 h, IFNγ/LPS activated, 1 μM GABA
Method in brief: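 RAW264.7 murine macrophages were grown in DMEM/high glucose with 10% heat-inactivated FBS, penicillin/streptomycin and Normocin at 37°C and 5% CO2, and passaged by scraping. […] After about 24 h at 37°C, nitrite in the supernatant was measured by Griess assay (absorbance 530 nm).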

RAW macrophages [9] = assay: Cell viability; assay type: cell-based, mouse; details: CellTiter-Glo

Question: Which “affinity for the κ-opioid receptor (in words)” value (κ-opioid receptor) does the source give for CNC1=Nc2ccc(Cl)cc2C(c2ccccc2)=[N+]([O-])C1 [chlordiazepoxide] here?
Answer: micromolar affinities

Question: With Oc1ccc2c3c1O[C@H]1c4[nH]c5c(c4C[C@@]4(O)[C@@H](C2)N(CC2CC2)CC[C@]314)C[C@@]1(O)[C@H]2Cc3ccc(O)c4c3[C@@]1(CCN2CC1CC1)[C@H]5O4 [norbinaltorphimine] as the compound, how does the “reversal of the NO effect of 50 μM MP-IV-010 by antagonist” value (Mouse microglia [1]; antagonist 30 μM, 14 h) read?
Answer: reversed

Question: With Cc1ncc2n1-c1ccc(Cl)cc1C(c1ccccc1F)=NC2 [midazolam] as the compound, how does the “affinity for the κ-opioid receptor (in words)” value (κ-opioid receptor) read?
Answer: micromolar affinities

Question: What does the source list for CN1C(=O)CN=C(c2ccccc2)c2cc(Cl)ccc21 [diazepam]?
Answer: affinity for the κ-opioid receptor (in words) (κ-opioid receptor): micromolar affinities; sedation on the rotarod (Swiss Webster mice [2]): sedating

Question: For CCOC(=O)c1ncn2c1CN(C)C(=O)c1cc(F)ccc1-2 [flumazenil], which “reversal of the NO effect of 50 μM MP-IV-010 by antagonist” value (Mouse microglia [1]) is on record?
Answer: did not reverse

Question: Which results are given for C#Cc1ccc2c(c1)C(c1ccccn1)=NCc1c(-c3cnco3)ncn1-2 [KRM-II-81]?
Answer: Inhibition of NO production (%) Mouse microglia 50 μM (Mouse microglia [1]): 0 ± 1%; Cell viability (%) Mouse microglia 50 μM (Mouse microglia [3]): 100 ± 5%

Question: Which “reversal of the NO effect of 50 μM MP-IV-010 by antagonist” value (Mouse microglia [1]; antagonist 50 μM, with GABA, 14 h) does the source give for picrotoxin here?
Answer: did not reverse

Question: With CC(C(=O)O)c1cccc(C(=O)c2ccccc2)c1 (stereo not drawn) [ketoprofen] as the compound, how does the “antinociceptive effect in the formalin test compared with GL-IV-03 10 mg/kg” value (Swiss Webster mice [4]) read?
Answer: similar

Question: With CN1CCc2cc3c(cc2[C@H]1[C@@H]1OC(=O)c2c1ccc1c2OCO1)OCO3 [bicuculline] as the compound, how does the “reversal of the NO effect of 50 μM MP-IV-010 by antagonist” value (Mouse microglia [1]; antagonist 100 μM, with GABA, 14 h) read?
Answer: did not reverse

Question: Which results are given for C[C@@H]1C[C@H]2[C@@H]3CCC4=CC(=O)C=C[C@]4(C)[C@@]3(F)[C@@H](O)C[C@]2(C)[C@@]1(O)C(=O)CO [dexamethasone]?
Answer: NO production of activated microglia (Mouse microglia [1]; 100 nM, Griess assay after 14 h): reduced NO production; cytotoxicity / cell viability in the antagonist experiments (CellTiter-Glo) (Mouse microglia [3]; activated mouse microglia, concentrations as in the NO experiments): without cell toxicity

Question: Which results are given for NCCCC(=O)O [GABA, γ-aminobutyric acid]?
Answer: maximum negative current response for 1 mM GABA [5]: 746 pA; maximum current response for 1 mM GABA [6]: 1514 pA; secreted NO levels of activated microglia (Mouse microglia [1]; 1 μM, Griess assay after 14 h): no effect; maximum current response for 1 mM GABA [7]: 1245 pA

Question: Which “reversal of the NO effect of 50 μM MP-IV-010 by antagonist” value (Mouse microglia [1]; antagonist 30 μM, 14 h) does the source give for SM-21 here?
Answer: no reversal

Question: Which results are given for C#Cc1ccc2c(c1)C(c1ccccc1F)=N[C@H](C)c1c(C(=O)NC)ncn1-2 [MP-III-022]?
Answer: Inhibition of NO production (%) RAW macrophages 10 μM (RAW macrophages [8]; 10 μM): 9 ± 5%; Inhibition of NO production (%) RAW macrophages 50 μM (RAW macrophages [8]; 50 μM): 51 ± 7%; Inhibition of NO production (%) Mouse microglia 10 μM (Mouse microglia [1]): 36 ± 6%; Inhibition of NO production (%) Mouse microglia 50 μM (Mouse microglia [1]): 60 ± 12%; Cell viability (%) Mouse microglia 50 μM (Mouse microglia [3]): 86 ± 2%; Cell viability (%) RAW macrophages 50 μM (RAW macrophages [9]): 100 ± 11%
